Measured values as given in ChEMBL document CHEMBL1123134, “Diterpenoid sweeteners. Synthesis and sensory evaluation of stevioside analogues with improved organoleptic properties” (1985).

Legend:
Type in all cases: functional
Homo sapiens [1] = species on record: Homo sapiens; test: Sensory evaluation was done at a concentration of 250 p.p.m. against property of sweetness.
In short: (§1)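 Aqueous sample solutions were tasted at about pH 7, so carboxylic acids were in ionized form.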

Homo sapiens [2] = species on record: Homo sapiens; test: Sensory evaluation was done at a concentration of 250 p.p.m. against other properties.; in short: as §1
Homo sapiens [3] = species on record: Homo sapiens; test: Sensory evaluation was done for sweetness at a concentration of 250 p.p.m. against compound potency calculated on a molar basis.
In short: (§2)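 Sweetness tasted in solutions held near pH ~7, so carboxylic acids are ionized. Potency is reported two ways: on a weight basis (Pw) and on a molar basis (Pm).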

Homo sapiens [4] = species on record: Homo sapiens; test: Sensory evaluation was done at a concentration of 250 p.p.m. against property of bitterness.; in short: as §1
Homo sapiens [5] = species on record: Homo sapiens; test: Sensory evaluation was done for sweetness at a concentration of 250 p.p.m. against sample intensity relative to 10% sucrose.; in short: as §2
Homo sapiens [6] = species on record: Homo sapiens; test: Sensory evaluation was done for sweetness at a concentration of 250 p.p.m. against compound potency calculated on weight basis.; in short: as §2
Homo sapiens [7] = species on record: Homo sapiens; test: Sensory evaluation was done for sweetness at a concentration of 100000 p.p.m. against compound potency calculated on a molar basis.
In short: (§3)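 Solutions were tasted at about pH 7. Sweetness potency was expressed two ways: Pw, calculated on a weight basis, and Pm, calculated on a molar basis.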

Homo sapiens [8] = species on record: Homo sapiens; test: Sensory evaluation was done for sweetness at a concentration of 100000 p.p.m. against sample intensity relative to 10% sucrose.; in short: as §2
Homo sapiens [9] = species on record: Homo sapiens; test: Sensory evaluation was done at a concentration of 100000 p.p.m. against other properties.; in short: as §1
Homo sapiens [10] = species on record: Homo sapiens; test: Sensory evaluation was done at a concentration of 100000 p.p.m. against property of bitterness.; in short: as §1
Homo sapiens [11] = species on record: Homo sapiens; test: Sensory evaluation was done for sweetness at a concentration of 100000 p.p.m. against compound potency calculated on weight basis.; in short: as §3
Homo sapiens [12] = species on record: Homo sapiens; test: Sensory evaluation was done at a concentration of 100000 p.p.m. against property of sweetness.; in short: as §1
Homo sapiens [13] = species on record: Homo sapiens; test: Sensory evaluation was done at a concentration of 615 p.p.m. against other properties.; in short: as §1
Homo sapiens [14] = species on record: Homo sapiens; test: Sensory evaluation was done at a concentration of 615 p.p.m. against property of sweetness.; in short: as §1
Homo sapiens [15] = species on record: Homo sapiens; test: Sensory evaluation was done for sweetness at a concentration of 615 p.p.m. against sample intensity relative to 10% sucrose.; in short: as §2
Homo sapiens [16] = species on record: Homo sapiens; test: Sensory evaluation was done at a concentration of 615 p.p.m. against property of bitterness.; in short: as §1
Homo sapiens [17] = species on record: Homo sapiens; test: Sensory evaluation was done for sweetness at a concentration of 615 p.p.m. against compound potency calculated on weight basis.; in short: as §2
Homo sapiens [18] = species on record: Homo sapiens; test: Sensory evaluation was done for sweetness at a concentration of 615 p.p.m. against compound potency calculated on a molar basis.; in short: as §2
Homo sapiens [19] = species on record: Homo sapiens; test: Sensory evaluation was done at a concentration of 500 p.p.m. against property of sweetness.; in short: as §1
Homo sapiens [20] = species on record: Homo sapiens; test: Sensory evaluation was done at a concentration of 500 p.p.m. against property of bitterness.; in short: as §1
Homo sapiens [21] = species on record: Homo sapiens; test: Sensory evaluation was done for sweetness at a concentration of 500 p.p.m. against compound potency calculated on weight basis.; in short: as §2
Homo sapiens [22] = species on record: Homo sapiens; test: Sensory evaluation was done for sweetness at a concentration of 500 p.p.m. against sample intensity relative to 10% sucrose.; in short: as §2
Homo sapiens [23] = species on record: Homo sapiens; test: Sensory evaluation was done at a concentration of 500 p.p.m. against other properties.; in short: as §1
Homo sapiens [24] = species on record: Homo sapiens; test: Sensory evaluation was done for sweetness at a concentration of 500 p.p.m. against compound potency calculated on a molar basis.; in short: as §2
Homo sapiens [25] = species on record: Homo sapiens; test: Sensory evaluation was done at a concentration of 534 p.p.m. against property of bitterness.; in short: as §1
Homo sapiens [26] = species on record: Homo sapiens; test: Sensory evaluation was done at a concentration of 534 p.p.m. against property of sweetness.; in short: as §1
Homo sapiens [27] = species on record: Homo sapiens; test: Sensory evaluation was done at a concentration of 534 p.p.m. against other properties.; in short: as §1
Homo sapiens [28] = species on record: Homo sapiens; test: Sensory evaluation was done for sweetness at a concentration of 534 p.p.m. against compound potency calculated on a molar basis.; in short: as §2
Homo sapiens [29] = species on record: Homo sapiens; test: Sensory evaluation was done for sweetness at a concentration of 534 p.p.m. against sample intensity relative to 10% sucrose.; in short: as §2
Homo sapiens [30] = species on record: Homo sapiens; test: Sensory evaluation was done for sweetness at a concentration of 534 p.p.m. against compound potency calculated on weight basis.; in short: as §2
Homo sapiens [31] = species on record: Homo sapiens; test: Sensory evaluation was done for sweetness at a concentration of 634 p.p.m. against sample intensity relative to 10% sucrose.; in short: as §2
Homo sapiens [32] = species on record: Homo sapiens; test: Sensory evaluation was done at a concentration of 634 p.p.m. against property of bitterness.; in short: as §1
Homo sapiens [33] = species on record: Homo sapiens; test: Sensory evaluation was done for sweetness at a concentration of 634 p.p.m. against compound potency calculated on a molar basis.; in short: as §2
Homo sapiens [34] = species on record: Homo sapiens; test: Sensory evaluation was done for sweetness at a concentration of 634 p.p.m. against compound potency calculated on weight basis.; in short: as §2
Homo sapiens [35] = species on record: Homo sapiens; test: Sensory evaluation was done at a concentration of 634 p.p.m. against other properties.; in short: as §1
Homo sapiens [36] = species on record: Homo sapiens; test: Sensory evaluation was done at a concentration of 634 p.p.m. against property of sweetness.; in short: as §1
Homo sapiens [37] = species on record: Homo sapiens; test: Sensory evaluation was done at a concentration of 750 p.p.m. against other properties.; in short: as §1
Homo sapiens [38] = species on record: Homo sapiens; test: Sensory evaluation was done for sweetness at a concentration of 750 p.p.m. against compound potency calculated on weight basis.; in short: as §2
Homo sapiens [39] = species on record: Homo sapiens; test: Sensory evaluation was done for sweetness at a concentration of 750 p.p.m. against sample intensity relative to 10% sucrose.; in short: as §2
Homo sapiens [40] = species on record: Homo sapiens; test: Sensory evaluation was done at a concentration of 750 p.p.m. against property of bitterness.; in short: as §1
Homo sapiens [41] = species on record: Homo sapiens; test: Sensory evaluation was done for sweetness at a concentration of 750 p.p.m. against compound potency calculated on a molar basis.; in short: as §2
Homo sapiens [42] = species on record: Homo sapiens; test: Sensory evaluation was done at a concentration of 750 p.p.m. against property of sweetness.; in short: as §1

Structure (SMILES): COc1ccc(CCC(=O)c2c(O)cc(O[C@@H]3O[C@H](CO)[C@@H](O)[C@H](O)[C@H]3O[C@@H]3O[C@@H](C)[C@H](O)[C@@H](O)[C@H]3O)cc2O)cc1O [NEOHESPERIDIN DIHYDROCHALCONE]
- Sensory evaluation (Homo sapiens [1]): 81
- Sensory evaluation (Homo sapiens [2]): 16
- Pm (Homo sapiens [3]): 860
- Sensory evaluation (Homo sapiens [4]): 3
- Ip (Homo sapiens [5]): 1.2
- Pw (Homo sapiens [6]): 480

Structure (SMILES): OC[C@H]1O[C@@](CO)(O[C@H]2O[C@H](CO)[C@@H](O)[C@H](O)[C@H]2O)[C@@H](O)[C@@H]1O [SUCROSE]
- Pm (Homo sapiens [7]): 1
- Ip (Homo sapiens [8]): 1
- Sensory evaluation (Homo sapiens [9]): 0
- Sensory evaluation (Homo sapiens [10]): 0
- Pw (Homo sapiens [11]): 1
- Sensory evaluation (Homo sapiens [12]): 100

Structure (SMILES): C=C1C[C@@]23CC[C@H]4[C@@](C)(CCC[C@@]4(C)C(=O)OCCC(N)C(=O)O)[C@@H]2CC[C@]1(O[C@@H]1O[C@@H](CO)[C@@H](O)[C@H](O)[C@@H]1O[C@@H]1O[C@@H](CO)[C@@H](O)[C@H](O)[C@@H]1O)C3 (some centres not stated)
- Sensory evaluation (Homo sapiens [13]): 5
- Sensory evaluation (Homo sapiens [14]): 60
- Ip (Homo sapiens [15]): 1.2
- Sensory evaluation (Homo sapiens [16]): 35
- Pw (Homo sapiens [17]): 200
- Pm (Homo sapiens [18]): 420

Structure (SMILES): C=C1C[C@@]23CC[C@H]4[C@@](C)(CCC[C@@]4(C)C(=O)O[C@@H]4O[C@H](CO)[C@@H](O)[C@H](O)[C@H]4O)[C@@H]2CC[C@]1(O[C@@H]1O[C@H](CO)[C@@H](O)[C@H](O)[C@H]1O[C@@H]1O[C@H](CO)[C@@H](O)[C@H](O)[C@H]1O)C3 [STEVIOSIDE]
- Sensory evaluation (Homo sapiens [19]): 62
- Sensory evaluation (Homo sapiens [20]): 30
- Pw (Homo sapiens [21]): 190
- Ip (Homo sapiens [22]): 0.9
- Sensory evaluation (Homo sapiens [23]): 8
- Pm (Homo sapiens [24]): 440

Structure (SMILES): C=C1C[C@@]23CC[C@H]4[C@@](C)(CCC[C@@]4(C)C(=O)OCCCS(=O)(=O)[O-])[C@@H]2CC[C@]1(O[C@H]1O[C@H](CO)[C@@H](O)[C@H](O)[C@H]1O[C@@H]1O[C@H](CO)[C@@H](O)[C@H](O)[C@H]1O)C3.[Na+]
- Sensory evaluation (Homo sapiens [25]): 4
- Sensory evaluation (Homo sapiens [26]): 92
- Sensory evaluation (Homo sapiens [27]): 4
- Pm (Homo sapiens [28]): 360
- Ip (Homo sapiens [29]): 0.8
- Pw (Homo sapiens [30]): 160

Structure (SMILES): C=C1C[C@@]23CC[C@H]4[C@@](C)(CCC[C@@]4(C)C(=O)OCC(=O)O)[C@@H]2CC[C@]1(O[C@@H]1O[C@@H](CO)[C@@H](O)[C@H](O)[C@@H]1O[C@@H]1O[C@@H](CO)[C@@H](O)[C@H](O)[C@@H]1O)C3
- Ip (Homo sapiens [31]): 0.9
- Sensory evaluation (Homo sapiens [32]): 19
- Pm (Homo sapiens [33]): 310
- Pw (Homo sapiens [34]): 140
- Sensory evaluation (Homo sapiens [35]): 1
- Sensory evaluation (Homo sapiens [36]): 80

Structure (SMILES): COC(=O)[C@H](Cc1ccccc1)NC(=O)[C@@H](N)CC(=O)O [ASPARTAME]
- Sensory evaluation (Homo sapiens [37]): 0
- Pw (Homo sapiens [38]): 130
- Ip (Homo sapiens [39]): 1
- Sensory evaluation (Homo sapiens [40]): 0
- Pm (Homo sapiens [41]): 85
- Sensory evaluation (Homo sapiens [42]): 100
